The test system of one series is Plasma. Put plainly: Drug uptake in mouse plasma at 100 mg/kg, po via gavage at 0.5 to 4 hrs post dose by LC-MS/MS analysis. The conditions noted are these: in vivo. In kind it is ADME, organism-based. The procedure, abridged: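 Plasma concentrations in mice were measured at 0.5 and 4 h after a 100 mg/kg oral dose given as a 0.5% CMC suspension.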
Series [1] can be described thus: Oral bioavailability in rat. In kind it is ADME, organism-based. Conditions: in vivo; call rule not given here.

Some results are limits rather than exact numbers.

`Cc1ccc(C(=O)c2sc3cc(O)ccc3c2Oc2ccc(/C=C/C(=O)O)cc2)c(C)c1`: the Drug uptake result in the series on Plasma is reported as “Active”.

As to `Cc1cc(Cl)cc(C)c1C(=O)c1sc2cc(O)ccc2c1Oc1ccc(/C=C/C(=O)O)cc1`, the Drug uptake entry in the series with Plasma is recorded as “Active”.

In series [1], `Oc1ccc2c(c1)CC[C@H](c1ccccc1)[C@@H]2c1ccc(OCCN2CCCC2)cc1` [LASOFOXIFENE] showed a bioavailability of over 60%.

Take `Cc1cc(F)cc(C)c1C(=O)c1sc2cc(O)ccc2c1Oc1ccc(/C=C/C(=O)O)cc1` [RINTODESTRANT]: the Drug uptake result in the series on Plasma is on record as “Active”.

As a reminder, the bioavailability is the share of a dose that reaches the circulation, judged against a reference dose that is usually intravenous.

For the origin of these results see ChEMBL document CHEMBL3997798, “Novel Selective Estrogen Receptor Downregulators (SERDs) Developed against Treatment-Resistant Breast Cancer” (J Med Chem, 2017).
